Source: PMC6281781 (Structure (London, England : 1993), 2018)

Key:
[1] = test system: PACSIN3 SH3 domain; assay: NMR 1H,15N-HSQC chemical shift titration with PACSIN3 SH3 domain; assay type: binding, chicken; details: for affinity for PACSIN3 SH3 domain relative to wildtype (in words): mutations in the TRPV4-PRR, interaction not fully abolished, Fig. S6, Table S1
Summary of the method: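 Chicken PACSIN3 SH3 domain (N-terminal His6) was 15N-labelled in E. coli minimal medium and purified by NiNTA then Superdex75 SEC. It was held at 250 μM in 10 mM Tris pH7, 100 mM NaCl and titrated from concentrated stocks with peptide (wildtype, AAWAA, P128A or P128A/P129L) and/or lipid, with the second ligand added sequentially. HSQC shifts were fitted for KD.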

[2] = target: chicken PACSIN3 SH3 domain (chicken); assay: NMR titration
[3] = target: chicken PACSIN1 SH3 domain (chicken); assay: NMR titration

P128A: TRPV4 N-terminal peptide with single P128A mutation in the PRR (ENKRWRRRVVEKPVAGTKGPAPNAPPILKV; left off: His6-SUMO, N-terminal, cleaved)
affinity for PACSIN3 SH3 domain relative to wildtype (in words) [1]: weakened

CCCCCCCC(=O)OC[C@H](COP(=O)(O)O[C@@H]1[C@H](O)[C@H](O)[C@@H](OP(=O)(O)O)[C@H](OP(=O)(O)O)[C@H]1O)OC(=O)CCCCCCC [PIP2, diC8-PI(4,5)P2, reference compound]
interaction with PACSIN3 SH3 domain (in words) ([1]; PIP2 added to isolated 15N-PACSIN3 SH3, no chemical shift changes in 1H,15N-HSQC): does not interact

P128A/P129L: TRPV4 N-terminal peptide with double mutation P128A/P129L in the PRR (ENKRWRRRVVEKPVAGTKGPAPNALPILKV; left off: His6-SUMO, N-terminal, cleaved)
affinity for PACSIN3 SH3 domain relative to wildtype (in words) [1]: weakened

chicken TRPV4 PIP2 binding domain plus proline rich region peptide (PBD-PRR, residues 105-134) (from UniProt A0A1D5PXA5 105-134)
Kd [2]: 74.2 µM

chicken TRPV4 proline rich region peptide (PRR, residues 121-134), native sequence (from UniProt A0A1D5PXA5 121-134)
Kd [3]: 51.6 µM
Kd [2]: 68.6 µM
